An excerpt weighted towards active compounds, which were near 4.1% of everything screened.
H9c2 TAG inh = inhibitors of triacylglycerol accumulation; H9c2 cells, Nile Red lipid (TAG) fluorescence; cells loaded with 200 µM oleic acid; inhibition, % at 12.5 µM; 230,000 compounds, 0.66% hits;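 active = pattern-corrected inhibition of lipid staining of at least 50% with the nuclear-stain viability signal not falling by more than 50%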;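 note: 0% = DMSO wells and 100% = triacsin C control wells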
Efflux pump mplx = antifungal efflux pump inhibition, Nile Red retention | S. cerevisiae Candida pump triplex | inhibition, % at 10 µM | 330,000 compounds, 0.44% hits;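 active = plate passing quality check with inhibition over a set limit, or well fluorescence over plate mean plus 4 SD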;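 note: Nile Red retained in pooled yeast measured as flow cytometry median fluorescence; 0% = buffer negative control and 100% = Enniatin B positive control; higher means more Nile Red kept so more efflux inhibition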
TbMetRS inhib = blocks T. brucei methionyl-tRNA synthetase activity | purified T. brucei MetRS, ATP depletion, Kinase-Glo luminescence | inhibition, % at 11.9 µM | 360,000 compounds, 0.4% hits;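 active = inhibition above a per-plate cutoff of the control wells' mean inhibition plus 3 SD, cut at about 5.5% in these data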;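 note: 0% = DMSO wells median and 100% = median of wells with control inhibitor compound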
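Dosing: 11.9 µM compound single dose, 0.9% DMSO; Assay system: purified T. brucei MetRS enzyme; Measured by: Kinase-Glo luciferase luminescence reporting remaining unconsumed ATP; Schedule: 15 min plus 2 h at 25 °C.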
SMARCA2 act = activators of SMARCA2 function; 370,000 compounds, 1% hits; activation, % at 9.1 µM; MG213 cells, MMTV-luciferase reporter, dexamethasone, overnight; in the data active = activation above about 7.8%;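 note: 0% = vehicle wells and 100% = reference activator wells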
AHR activator = activators of human aryl hydrocarbon receptor; P35869; AHR-responsive luciferase reporter cells, luminescence; activation, % at 5 µM; 320,000 compounds, 2.5% hits; AID 2796; in the data active = activation above about 47%;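 note: 0% = vehicle wells and 100% = reference agonist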
Target sequence (P35869 whole entry, looked up): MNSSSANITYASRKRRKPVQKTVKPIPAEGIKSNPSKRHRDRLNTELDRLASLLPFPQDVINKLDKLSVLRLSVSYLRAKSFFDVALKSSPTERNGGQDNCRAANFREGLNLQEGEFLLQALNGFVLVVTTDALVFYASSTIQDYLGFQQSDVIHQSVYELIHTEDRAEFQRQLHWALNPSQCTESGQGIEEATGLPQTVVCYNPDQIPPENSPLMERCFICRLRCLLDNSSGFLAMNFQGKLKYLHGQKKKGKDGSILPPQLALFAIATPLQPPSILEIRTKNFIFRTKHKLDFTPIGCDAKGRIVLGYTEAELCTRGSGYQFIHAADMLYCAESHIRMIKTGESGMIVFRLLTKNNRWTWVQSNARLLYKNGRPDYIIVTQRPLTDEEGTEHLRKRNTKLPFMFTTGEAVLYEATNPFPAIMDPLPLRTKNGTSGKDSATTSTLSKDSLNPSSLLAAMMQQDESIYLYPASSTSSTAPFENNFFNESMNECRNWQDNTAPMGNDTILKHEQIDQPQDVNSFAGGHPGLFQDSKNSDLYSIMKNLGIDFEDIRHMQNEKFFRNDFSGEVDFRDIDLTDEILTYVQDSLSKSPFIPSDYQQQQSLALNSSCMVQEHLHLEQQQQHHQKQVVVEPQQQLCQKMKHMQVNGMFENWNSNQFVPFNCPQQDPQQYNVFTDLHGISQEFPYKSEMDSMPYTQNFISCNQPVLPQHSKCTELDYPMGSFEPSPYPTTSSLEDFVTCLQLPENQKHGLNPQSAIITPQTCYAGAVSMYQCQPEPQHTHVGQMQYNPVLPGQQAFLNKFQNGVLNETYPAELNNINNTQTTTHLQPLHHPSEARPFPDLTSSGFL
SMARCA2 conf = SMARCA2 activation, confirmation screen. MG213 cells, MMTV-luciferase with dexamethasone, luminescence, overnight; MG213 cells expressing E1A, Rb sequestered; DMSO wells 0%, reference activator 100%. activation, % at 9.1 µM. 3,500 compounds, 30% hits. shares compounds with SMARCA2 act;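 active = activation above its plate's cutoff, the mean activation of tested wells plus 3 SD, cut at about 7.9% in these data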
VP16 Luc act = activates GAL4-VP16 luciferase, flagging SMARCA2 activator hits | shares compounds with SMARCA2 act | HEK293 GAL4-VP16 pG5luc reporter, luciferase luminescence; scaled: DMSO wells 0%, SAHA wells 100% | activation, % at 9.1 µM | 3,500 compounds, 41% hits;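 active = activation above the solvent-only control well mean plus 3 SD, averaged across control plates, cut at about 5.2% in these data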
The depositor's hits bear a star.

What do the screens show for `CCCCOCCCNC(=O)C[C@@H]1C(=O)N2CCCC3=C2[C@@]1(C(=O)OCC)CCC3`?
SMARCA2 act: -2

How did CC(C)C1N=C2c3ccccc3N=C(SCC(=O)NCCc3ccc(S(N)(=O)=O)cc3)N2C1=O (stereo not drawn) do in these assays?
H9c2 TAG inh: -17; Efflux pump mplx: 0; TbMetRS inhib: -1; SMARCA2 act: 9.4*; AHR activator: 0; SMARCA2 conf: -2; VP16 Luc act: -1

What do the screens show for `CCCCOCCCNC(=O)C[C@H]1C[C@@]2(C(=O)OC)C(=C[C@H](C(C)(C)C)O[C@@H]2C)N(Cc2cccc3ccccc23)C1=O`?
SMARCA2 act: -4

How did CCOc1ccc(-c2nnc(NC(=O)Cc3cc(OC)c(OC)c(OC)c3)o2)cc1 do in these assays?
Efflux pump mplx: 0; TbMetRS inhib: 0; SMARCA2 act: 8.4*; AHR activator: 0; SMARCA2 conf: 0; VP16 Luc act: 4

Results for COCCNC(=S)N(C)[C@H]1C[C@H]2c3[nH]c4c(-c5ccc6c(c5)OCO6)cccc4c3CCN2C[C@H]1[C@H](C)O ?
SMARCA2 act: -4

Results for CCCCCCOC(=O)c1ccc(N)cc1 ?
H9c2 TAG inh: -9; Efflux pump mplx: 0; TbMetRS inhib: 0; SMARCA2 act: 8.0*; AHR activator: 3; SMARCA2 conf: 6; VP16 Luc act: 5.8*

Results for COc1ccc(Cn2cc(C(=O)c3ccccc3)c(=O)c3cc(OC)ccc32)cc1 ?
H9c2 TAG inh: 0; Efflux pump mplx: 0; TbMetRS inhib: -2; SMARCA2 act: 8.9*; AHR activator: 0; SMARCA2 conf: -2; VP16 Luc act: 0

Results for FC(F)(F)c1ccc(Cn2ccc3ccc(-c4ccc5ccn(Cc6ccccc6)c5c4)cc32)cc1 ?
SMARCA2 act: 3

Results for Fc1ccc(-c2n[nH]c(=S)n2N=Cc2cccc(OCc3ccccc3)c2)cc1 ?
SMARCA2 act: 9.9*; SMARCA2 conf: 4; VP16 Luc act: 1

Results for O=C(Nc1ccc(Oc2ccccc2)cc1)C1CCN(c2nnc(-n3cccc3)s2)CC1 ?
SMARCA2 act: -6

Results for N#Cc1ccccc1CSc1nc(N)cc(N)n1 ?
H9c2 TAG inh: 6; Efflux pump mplx: 0; TbMetRS inhib: -1; SMARCA2 act: 3

What do the screens show for `S=C(Nc1ccccc1)c1ccccn1`?
H9c2 TAG inh: 72; Efflux pump mplx: 0; TbMetRS inhib: 0; SMARCA2 act: 8.2*; AHR activator: 7; SMARCA2 conf: 30*; VP16 Luc act: 9.4*

What do the screens show for `CCN(CC)CCn1nc2c3c(cccc3c1=O)-c1ccccc1-2`?
H9c2 TAG inh: 112; Efflux pump mplx: 0; TbMetRS inhib: -1; SMARCA2 act: 35*; AHR activator: 24; SMARCA2 conf: 72*; VP16 Luc act: 4

What do the screens show for `COC(=O)C1CN(Cc2cn(Cc3ccc(Cl)cc3)nn2)CCS(=O)(=O)N1Cc1ccc(F)cc1` (stereo not drawn)?
SMARCA2 act: -3

How did O=C(/C=C/c1ccc2c(c1)OCO2)Nc1nc(-c2ccccc2)cs1 do in these assays?
H9c2 TAG inh: 25; Efflux pump mplx: 0; TbMetRS inhib: 0; SMARCA2 act: -5; AHR activator: 1

What do the screens show for `CS(=O)(=O)n1nc(-c2ccc(Cl)cc2)nc1N`?
Efflux pump mplx: 0; TbMetRS inhib: 0; SMARCA2 act: 8.5*; AHR activator: -4; SMARCA2 conf: 1; VP16 Luc act: 1

What do the screens show for `Cc1cc(C)cc(C(=O)NC(=S)Nc2ccc(Cc3ccncc3)cc2)c1`?
Efflux pump mplx: 0; TbMetRS inhib: -1; SMARCA2 act: -3; AHR activator: 7

How did CCOc1ccc(-n2c(SCC(=O)Nc3cccc4ccccc34)nnc2-c2ccco2)cc1 do in these assays?
SMARCA2 act: -5

How did CCCCNC(=O)C[C@H]1C[C@@]2(C(=O)OC)C(=C[C@H](C3CCCC3)O[C@@H]2C)N(CCC2=CCCCC2)C1=O do in these assays?
SMARCA2 act: -5

Results for CC(C)CNC(=O)CC(=O)N/N=C/c1ccc(Br)cc1 ?
Efflux pump mplx: 0; TbMetRS inhib: 0; SMARCA2 act: -1; AHR activator: 4

Results for Clc1ccc([C@H]2OC[C@@]3(CNCC4CC4)CS[C@H](c4ccc(Cl)cc4)N23)cc1 ?
SMARCA2 act: -4

Results for COc1ccc(S(=O)(=O)NCc2cccnc2)cc1C(=O)N1CCCCC1 ?
Efflux pump mplx: 0; TbMetRS inhib: 0; SMARCA2 act: 9.8*; AHR activator: -6; SMARCA2 conf: -1; VP16 Luc act: 1

How did CC(=O)Nc1sc(N/N=C/c2ccc(O)cc2)nc1-c1ccc(C)cc1 do in these assays?
H9c2 TAG inh: 16; Efflux pump mplx: 0; TbMetRS inhib: -1; SMARCA2 act: 0; AHR activator: 8

What do the screens show for `C[C@H]1[C@@H]2C[C@@]3(O[C@H](c4ccc(C(F)(F)F)cc4)N=C3C[C@@H]1c1ccccc1)N(Cc1ccncc1)C2=O`?
SMARCA2 act: -6

Results for COc1ccc(CN=C2NC(=O)CC(C(=O)Nc3ccc(F)cc3)S2)cc1 (stereo not drawn) ?
Efflux pump mplx: 0; TbMetRS inhib: 0; SMARCA2 act: 8.3*; AHR activator: 0; SMARCA2 conf: -1; VP16 Luc act: -1

How did COc1cc(F)ccc1-c1csc(C(C)(O)c2ccc(F)c(F)c2)n1 (stereo not drawn) do in these assays?
H9c2 TAG inh: -21; TbMetRS inhib: 0; SMARCA2 act: 9.1*; SMARCA2 conf: -4; VP16 Luc act: 0

How did Cc1cc(-c2n[nH]c(=S)n2N=Cc2ccc(O)cc2)n[nH]1 do in these assays?
SMARCA2 act: 1

How did Nc1c(C(=O)C2CC2)sc2nc3c(cc12)CCC3 do in these assays?
H9c2 TAG inh: -15; Efflux pump mplx: 0; TbMetRS inhib: -1; SMARCA2 act: 8.5*; AHR activator: 12; SMARCA2 conf: 13*; VP16 Luc act: 9.7*

How did C[C@@H]1NC(=O)[C@H]2C[C@@]3(c4ccccc4)c4ccccc4N[C@H]3N2C1=O do in these assays?
SMARCA2 act: -4

Results for Cc1cccc(/C(N)=N/OC(=O)c2ccoc2C)c1 ?
Efflux pump mplx: 0; TbMetRS inhib: -1; SMARCA2 act: 8.1*; AHR activator: 6; SMARCA2 conf: 13*; VP16 Luc act: 13*

How did COc1cccc(NC(=O)c2ncc(Cl)c(Cl)c2Cl)c1 do in these assays?
H9c2 TAG inh: -1; Efflux pump mplx: 0; TbMetRS inhib: 0; SMARCA2 act: 8.7*; AHR activator: 35; SMARCA2 conf: 6; VP16 Luc act: 2

How did CN1CCN(Cc2nc3ccccc3c(=O)n2Cc2nc(-c3ccc([N+](=O)[O-])cc3)cs2)CC1 do in these assays?
H9c2 TAG inh: -5; Efflux pump mplx: 0; TbMetRS inhib: 0; SMARCA2 act: 17*; AHR activator: 0; SMARCA2 conf: 44*; VP16 Luc act: 2

Screening results as filed in PubChem BioAssay.
